In ChEMBL document CHEMBL4118270, “Synthesis, in vitro and in silico studies of novel potent urease inhibitors: N-[4-({5-[(3-Un/substituted-anilino-3-oxopropyl)sulfanyl]-1,3,4-oxadiazol-2-yl}methyl)-1,3-thiazol-2-yl]benzamides” (Bioorg Med Chem, 2018):

What was measured:
[1] = target: Urease (Helicobacter pylori) (UniProt Q0PXQ5); test: Inhibition of Campylobacter pylori urease preincubated for 5 mins followed by urea addition measured after 10 mins by Berthelot assay relative to control; design: concentration or dose not given beside the values
Method in brief: (§1)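 Modified Berthelot assay in pH 7.0 phosphate buffer. Sample and enzyme (0.135 units) are pre-incubated 5 min at 37 °C. Urea (20 mM stock) is added and incubated 10 min at 37 °C. […] IC50 is fitted from dilution series. Mean ± SEM, n = 3.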

[2] = target: Urease (Helicobacter pylori, UniProt Q0PXQ5); test: Inhibition of Campylobacter pylori urease preincubated for 5 mins followed by urea addition measured after 10 mins by Berthelot assay; method in brief: as §1
Urease, sequence (Q0PXQ5 whole entry): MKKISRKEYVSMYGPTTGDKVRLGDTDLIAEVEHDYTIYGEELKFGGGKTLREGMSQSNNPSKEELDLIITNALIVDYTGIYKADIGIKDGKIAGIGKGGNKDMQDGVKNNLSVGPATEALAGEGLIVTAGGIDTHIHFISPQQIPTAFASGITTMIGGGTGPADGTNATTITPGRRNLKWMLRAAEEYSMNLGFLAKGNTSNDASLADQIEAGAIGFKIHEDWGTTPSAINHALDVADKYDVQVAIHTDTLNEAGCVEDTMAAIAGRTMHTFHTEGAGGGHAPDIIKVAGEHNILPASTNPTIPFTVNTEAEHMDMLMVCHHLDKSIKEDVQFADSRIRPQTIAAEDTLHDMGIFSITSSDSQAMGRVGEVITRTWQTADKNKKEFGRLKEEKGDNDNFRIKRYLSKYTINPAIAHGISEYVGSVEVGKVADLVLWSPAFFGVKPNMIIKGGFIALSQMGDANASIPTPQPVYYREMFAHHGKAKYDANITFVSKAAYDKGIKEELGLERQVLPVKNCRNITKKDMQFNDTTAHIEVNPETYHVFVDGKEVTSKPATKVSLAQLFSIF

Urease (Helicobacter pylori), sequence (Q0PXQ5 as listed by the source): as the sequence (Q0PXQ5 whole entry) above

Cc1ccc(C)c(NC(=O)CCSc2nnc(Cc3csc(NC(=O)c4ccccc4)n3)o2)c1
inhibition [1]: 77.9% | IC50 [2]: 15.2 µM

Cc1cc(C)cc(NC(=O)CCSc2nnc(Cc3csc(NC(=O)c4ccccc4)n3)o2)c1
inhibition [1]: 64.8% | IC50 [2]: 52.1 µM

NC(N)=S [THIOUREA]
IC50 [2]: 21.1 µM

Cc1cccc(C)c1NC(=O)CCSc1nnc(Cc2csc(NC(=O)c3ccccc3)n2)o1
inhibition [1]: 98.5% | IC50 [2]: 2.79 µM

CCOc1ccc(NC(=O)CCSc2nnc(Cc3csc(NC(=O)c4ccccc4)n3)o2)cc1
inhibition [1]: 88.8% | IC50 [2]: 23.2 µM

CCc1ccccc1NC(=O)CCSc1nnc(Cc2csc(NC(=O)c3ccccc3)n2)o1
inhibition [1]: 98.7% | IC50 [2]: 2.58 µM

O=C(CCSc1nnc(Cc2csc(NC(=O)c3ccccc3)n2)o1)Nc1ccccc1
inhibition [1]: 98.5% | IC50 [2]: 2.95 µM

Cc1cccc(NC(=O)CCSc2nnc(Cc3csc(NC(=O)c4ccccc4)n3)o2)c1
inhibition [1]: 84.8% | IC50 [2]: 12.2 µM

Cc1ccccc1NC(=O)CCSc1nnc(Cc2csc(NC(=O)c3ccccc3)n2)o1
inhibition [1]: 98.2% | IC50 [2]: 7.47 µM

Cc1ccc(NC(=O)CCSc2nnc(Cc3csc(NC(=O)c4ccccc4)n3)o2)cc1C
inhibition [1]: 76.5% | IC50 [2]: 34.2 µM

CCc1ccc(NC(=O)CCSc2nnc(Cc3csc(NC(=O)c4ccccc4)n3)o2)cc1
inhibition [1]: 74.2% | IC50 [2]: 43.2 µM

Cc1ccc(NC(=O)CCSc2nnc(Cc3csc(NC(=O)c4ccccc4)n3)o2)cc1
inhibition [1]: 76.4% | IC50 [2]: 29.2 µM

Cc1cccc(NC(=O)CCSc2nnc(Cc3csc(NC(=O)c4ccccc4)n3)o2)c1C
inhibition [1]: 69.8% | IC50 [2]: 48.2 µM
